In ChEMBL document CHEMBL3286189, “Discovery and SAR studies of a novel class of cytotoxic 1,4-disubstituted piperidines via Ugi reaction” (Eur J Med Chem, 2014):

Tests used:
Type in all cases: functional
[1] = Anticancer activity against human HCC2998 cells
Summary of the method: (§1)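 Values come from the NCI 60-cell-line human tumour panel, run on a single analog. Cytostatic and cytotoxic responses were read for each cell line across graded molar concentrations of that compound.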

[2] = Anticancer activity against human HOP92 cells; summary of the method: as §1
[3] = test system: MCF7; assay: Anticancer activity against human MCF7 cells; summary of the method: as §1
[4] = test system: CCRF-CEM; assay: Anticancer activity against human CCRF-CEM cells; summary of the method: as §1
[5] = test system: HT-29; assay: Anticancer activity against human HT-29 cells; summary of the method: as §1
[6] = test system: SNB-19; assay: Anticancer activity against human SNB19 cells; summary of the method: as §1
[7] = test system: NCI-H460; assay: Anticancer activity against human NCI-H460 cells; summary of the method: as §1
[8] = Anticancer activity against human Hs 578T cells; summary of the method: as §1
[9] = Anticancer activity against human BT549 cells; summary of the method: as §1
[10] = Anticancer activity against human OVCAR4 cells; summary of the method: as §1
[11] = Anticancer activity against human MOLT4 cells; summary of the method: as §1
[12] = test system: NCI-H322M; assay: Anticancer activity against human NCI-H322M cells; summary of the method: as §1
[13] = test system: NCI-H522; assay: Anticancer activity against human NCI-H522 cells; summary of the method: as §1
[14] = test system: KM12; assay: Anticancer activity against human KM12 cells; summary of the method: as §1
[15] = test system: MDA-MB-468; assay: Anticancer activity against human MDA-MB-468 cells; summary of the method: as §1
[16] = test system: IGROV-1; assay: Anticancer activity against human IGROV1 cells; summary of the method: as §1
[17] = test system: Malme-3M; assay: Anticancer activity against human MALME-3M cells; summary of the method: as §1
[18] = Anticancer activity against human OVCAR8 cells; summary of the method: as §1
[19] = test system: 786-0; assay: Anticancer activity against human 786-0 cells; summary of the method: as §1
[20] = read-out: pLC50 (the source's name) (converted)

CC(C)(C)OC(=O)N[C@@H](Cc1ccccc1)C(=O)N(Cc1ccccc1)C1(C(=O)NCc2ccccc2)CCN(Cc2ccccc2)CC1
GI50 ([1]; HCC 2998): 4.57 µM
CC50 ([1]; HCC 2998, read-out: pLC50 (the source's name) (converted)): > 100 µM
TGI ([1]; HCC 2998, read-out: pTGI): > 100 µM
GI50 ([2]; HOP-92): 1.45 µM
CC50 ([2]; HOP-92, read-out: pLC50 (the source's name) (converted)): > 100 µM
TGI ([2]; HOP-92, read-out: pTGI (converted)): 5.37 µM
GI50 [3]: 2.82 µM
CC50 [3, 20]: > 100 µM
TGI ([3]; read-out: pTGI (converted)): 19.1 µM
GI50 [4]: 3.31 µM
CC50 [4, 20]: > 100 µM
TGI ([4]; read-out: pTGI): > 100 µM
GI50 [5]: 2.14 µM
CC50 [5, 20]: 57.5 µM
TGI ([5]; read-out: pTGI (converted)): 6.76 µM
GI50 [6]: 5.25 µM
CC50 [6, 20]: > 100 µM
TGI ([6]; read-out: pTGI): > 100 µM
GI50 [7]: 3.02 µM
CC50 [7, 20]: > 100 µM
TGI ([7]; read-out: pTGI (converted)): 87.1 µM
GI50 [8]: 4.27 µM
CC50 [8, 20]: > 100 µM
TGI ([8]; read-out: pTGI): > 100 µM
GI50 ([9]; BT-549): 2.09 µM
CC50 ([9]; BT-549, read-out: pLC50 (the source's name) (converted)): > 100 µM
TGI ([9]; BT-549, read-out: pTGI (converted)): 7.94 µM
GI50 ([10]; OVCAR-4): 3.24 µM
CC50 ([10]; OVCAR-4, read-out: pLC50 (the source's name) (converted)): > 100 µM
TGI ([10]; OVCAR-4, read-out: pTGI): > 100 µM
GI50 ([11]; MOLT-4): 1.82 µM
CC50 ([11]; MOLT-4, read-out: pLC50 (the source's name) (converted)): > 100 µM
TGI ([11]; MOLT-4, read-out: pTGI (converted)): 6.31 µM
GI50 [12]: 9.33 µM
CC50 [12, 20]: > 100 µM
TGI ([12]; read-out: pTGI): > 100 µM
GI50 [13]: 3.98 µM
CC50 [13, 20]: > 100 µM
TGI ([13]; read-out: pTGI): > 100 µM
GI50 [14]: 4.17 µM
CC50 [14, 20]: > 100 µM
TGI ([14]; read-out: pTGI): > 100 µM
GI50 [15]: 1.62 µM
CC50 [15, 20]: > 100 µM
TGI ([15]; read-out: pTGI (converted)): 5.89 µM
GI50 [16]: 5.75 µM
CC50 [16, 20]: > 100 µM
TGI ([16]; read-out: pTGI): > 100 µM
GI50 [17]: 3.02 µM
CC50 [17, 20]: > 100 µM
TGI ([17]; read-out: pTGI (converted)): 10 µM
GI50 ([18]; OVCAR-8): 3.47 µM
CC50 ([18]; OVCAR-8, read-out: pLC50 (the source's name) (converted)): > 100 µM
TGI ([18]; OVCAR-8, read-out: pTGI): > 100 µM
GI50 [19]: 3.02 µM
CC50 [19, 20]: > 100 µM
TGI ([19]; read-out: pTGI): 43.7 µM
